Measurements pooled from the literature.
Each line is one published result; the experiments were not run side by side.
Target: Mitogen-activated protein kinase kinase kinase 7 (MAP3K7, Homo sapiens, UniProt O43318)
Sequence (O43318 1-606, as in one of the studies): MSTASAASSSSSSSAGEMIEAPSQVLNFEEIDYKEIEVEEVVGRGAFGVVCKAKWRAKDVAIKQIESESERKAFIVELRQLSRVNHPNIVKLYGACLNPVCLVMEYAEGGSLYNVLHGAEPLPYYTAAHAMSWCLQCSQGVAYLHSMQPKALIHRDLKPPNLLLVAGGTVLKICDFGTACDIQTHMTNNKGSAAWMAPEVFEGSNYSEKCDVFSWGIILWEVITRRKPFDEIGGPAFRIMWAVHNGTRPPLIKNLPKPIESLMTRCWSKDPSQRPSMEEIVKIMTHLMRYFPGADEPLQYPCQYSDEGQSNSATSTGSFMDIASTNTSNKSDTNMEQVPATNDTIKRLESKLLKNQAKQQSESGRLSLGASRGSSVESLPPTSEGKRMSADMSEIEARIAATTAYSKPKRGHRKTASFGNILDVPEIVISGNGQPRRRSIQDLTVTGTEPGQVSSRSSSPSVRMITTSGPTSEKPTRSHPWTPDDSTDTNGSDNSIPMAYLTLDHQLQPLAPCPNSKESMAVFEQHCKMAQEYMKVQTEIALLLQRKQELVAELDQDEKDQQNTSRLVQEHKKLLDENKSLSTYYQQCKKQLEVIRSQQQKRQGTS

F[C@@H]1CCN(c2nccc(-c3cnn4ncccc34)n2)C1 — remaining binding (binding; 1 µM): 100%
C[C@@H](c1cccc(C#N)c1)n1cc(Cl)cc(C(N)=O)c1=N — remaining binding (cell-free assay; competition with immobilised ligand; 1 µM): 100%
FC(F)(F)Oc1cccc(-c2cnc3ccc(-c4ccncc4)nn23)c1 — remaining binding (binding; competition with immobilised ligand; 5 µM): 34%
COc1cnc(Nc2cccc(S(N)(=O)=O)c2)nc1N1CCN(c2ccccc2)CC1 — remaining binding (binding; competition with immobilised ligand; 1 µM): 85%
C[C@H]1CCN(c2nccc(-c3cnn4ncccc34)n2)C1 — remaining binding (binding; 1 µM): 71%
CC(C)(O)c1cncc(-c2nc3ccc(F)cc3n2C2CC2)c1 — remaining binding (cell-free assay; competition with immobilised ligand; 1 µM): 100%
CCN1CCN(Cc2ccc(C(=O)Nc3ccc(C)c(Oc4ccc5c(c4)CC(=O)N5)c3)cc2C(F)(F)F)CC1 — remaining binding (binding; competition with immobilised ligand; 1 µM): 7.6%
Cc1cnn2ncc(-c3ccnc(N(C)C)n3)c2c1 — remaining binding (binding; 1 µM): 77%
O=C(NCC1CCOCC1)c1n[nH]cc1NC(=O)c1c(F)cccc1F — remaining binding (binding; competition with immobilised ligand; 1 µM): 73%
CN(C)c1ncc(F)c(-c2cnn3ncccc23)n1 — remaining binding (binding; 1 µM): 98%
c1cncc(-c2cccc(Nc3nccc(NC4CCCCC4)n3)c2)c1 — remaining binding (binding; competition with immobilised ligand; 10 µM): 19%
COc1ccnn2ncc(-c3ccnc(N(C)C)n3)c12 — remaining binding (binding; 1 µM): 75%
Cn1nc(C(=O)NCc2ccc(C(=O)O)cc2)cc1-c1ccc2[nH]ccc2c1 — remaining binding (cell-free assay; competition with immobilised ligand; 0.1 µM): 95%
O=C(c1ccc(Nc2ncc(Cl)c(-c3ccc(Cl)s3)n2)cc1)N1CCC(N2CCCC2)CC1 — remaining binding (binding; competition with immobilised ligand; 1 µM): 0%
CC1=C(C#N)[C@@H](c2ccc3[nH]nc(C)c3c2)C(C#N)=C(c2ccc(Cl)cc2)N1 — remaining binding (cell-free assay; competition with immobilised ligand; 1 µM): 100%
CN(c1nccc(-c2cnn3ncccc23)n1)C1CC1 — remaining binding (binding; 1 µM): 82%
CC(=O)N1CCC(c2ccc(C(=O)NC3=NCCN3)cc2C(F)(F)F)CC1 — remaining binding (cell-free assay; competition with immobilised ligand; 1 µM): 100%
O=C(NCCCN1CCOCC1)c1ccc(Nc2ncc(Cl)c(-c3ccc(Cl)s3)n2)cc1 — remaining binding (binding; competition with immobilised ligand; 1 µM): 4.5%
O=C(NS(=O)(=O)c1ccc(NCC2CCOCC2)c([N+](=O)[O-])c1)c1ccc(N2CCN(Cc3ccc(C(F)(F)F)cc3-c3ccc(Cl)cc3)CC2)cc1Oc1cnc2[nH]ccc2c1 — remaining binding (cell-free assay; competition with immobilised ligand; 1 µM): 100%
CNC(=O)[C@@H]1CC[C@@H](n2c(-c3ccc4cnccc4c3)nc3ccc(C(=O)NCc4cccc(C(N)=O)c4)cc32)C1 — remaining binding (binding; competition with immobilised ligand; 1 µM): 100%
O=C(c1ccc(Nc2nccc(-c3cc4ccccc4s3)n2)cc1)N1CCC(N2CCCC2)CC1 — remaining binding (binding; competition with immobilised ligand; 1 µM): 7.2%
Cc1c(NC(=O)c2cc(C(N)=O)nc3cc(F)ccc23)c(C(F)(F)F)nn1Cc1ccc(C#N)cc1 — remaining binding (cell-free assay; competition with immobilised ligand; 1 µM): 68%
